The text below walks through data of ChEMBL document CHEMBL5678817, “FTBMT, a Novel and Selective GPR52 Agonist, Demonstrates Antipsychotic-Like and Procognitive Effects in Rodents, Revealing a Potential Therapeutic Agent for Schizophrenia” (J Pharmacol Exp Ther, 2017).

Molecules are shown by their SMILES. Calls of active or inactive are those of the source. No cut-off for these calls is given here.

Experiment [1] addresses G-protein coupled receptor 52 (Mus musculus) (UniProt P0C5J4). The experiment can be described thus: […] agonist activity at GPR52 in ICR mouse assessed as increase in DARPP-32 phosphorylation at thr34 residue upto 1 uM incubated for 5 mins. It counts as functional. The method, boiled down:
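Acute 500 μm coronal NAc slices from male ICR mice (8–10 weeks) recovered 60 min at 30 °C in oxygenated Krebs-HCO3 pH 7.4 (adenosine deaminase for first 30 min). Exposed 5 min to 0.01–1 μM, frozen, denatured in 1% SDS with 50 mM NaF. Phospho-Thr34 and total DARPP32 quantified by Western blot densitometry; n = 9.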

The target in experiment [2] is G protein-coupled receptor 52 (Rattus norvegicus) (UniProt A0A8I5ZQK1). The experiment can be described thus: Agonist activity at GPR52 in rat Striatal neuron assessed as increase in NMDA-stimulated GABA release […] followed by NMDA-stimulation and measured after 20 mins by scintillation counter analysis. It counts as cell-based. The settings on record: filed as agonist, time 60.0 min.

In experiment [3] the test system is Mus musculus. The experiment can be described thus: Antipsychotic activity in C57BL/6N mouse assessed as increase in c-fos positive cells in entorhinal cortex at 30 mg/kg, po measured for 2 hrs by immunohistochemistry analysis. It counts as functional, organism-based.
Experiment [4] addresses cAMP and cAMP-inhibited cGMP 3',5'-cyclic phosphodiesterase 10A (Homo sapiens) (UniProt Q9Y233). The experiment can be described thus: Inhibition of PDE10A1 (unknown origin) at 10 uM relative to control. The method, boiled down: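 Enzyme activity assays from the same 98-target biochemical panel. Single test concentration of 10 µM. Read-out is % inhibition of enzyme activity relative to control; negative percentages indicate activation of the enzyme.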

Experiment [5] has as its target Muscarinic acetylcholine receptor M1 (Homo sapiens) (UniProt P11229). The experiment can be described thus: Inhibition of Muscarinic M1 receptor (unknown origin) at 10 uM relative to control. The method, boiled down: (§1)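 Part of a 98-target external biochemical selectivity panel that used radioligand/receptor binding-type assays. Compound tested once at 10 µM. Results are reported as % inhibition versus control; negative values mean stimulation of receptor activity.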

Experiment [6] deals with 5-hydroxytryptamine receptor 4 (Homo sapiens) (UniProt Q13639). The experiment can be described thus: Inhibition of Serotonin 5-HT4 receptor (unknown origin) at 10 uM relative to control. The method, boiled down:
as §1

The species named for experiment [7] is Homo sapiens. The experiment can be described thus: Inhibition of non-selective GABAB receptor (unknown origin) at 10 uM relative to control. The method, boiled down:
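Binding and enzyme panel run by an outside contractor against receptors, ion channels and enzymes. Each assay used a single 10 μM test concentration, and results are expressed as percent inhibition. A negative value means stimulation of receptor activity or activation of enzyme activity.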

Experiment [8] has as its target GABA-A receptor; anion channel (Homo sapiens) (UniProt P14867+P47870+P18507+P28472+P48169+Q99928+Q9UN88+P34903+O00591+O14764+Q8N1C3+P18505+P78334+P47869+P31644+Q16445). The experiment can be described thus: Inhibition of GABAA receptor (unknown origin) at 10 uM in presence of muscimol relative to control. It counts as protein-complex assay. The method, boiled down:
as §1

Experiment [9] deals with Type-2 angiotensin II receptor (Homo sapiens) (UniProt P50052). The experiment can be described thus: Inhibition of AT2 receptor (unknown origin) at 10 uM relative to control. The method, boiled down:
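Single-point screen at 10 μM across receptor, ion channel and enzyme binding or activity assays. Expressed as percent inhibition versus control; negative values denote stimulation.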

5-hydroxytryptamine receptor 4 (Homo sapiens), sequence (Q13639 whole entry): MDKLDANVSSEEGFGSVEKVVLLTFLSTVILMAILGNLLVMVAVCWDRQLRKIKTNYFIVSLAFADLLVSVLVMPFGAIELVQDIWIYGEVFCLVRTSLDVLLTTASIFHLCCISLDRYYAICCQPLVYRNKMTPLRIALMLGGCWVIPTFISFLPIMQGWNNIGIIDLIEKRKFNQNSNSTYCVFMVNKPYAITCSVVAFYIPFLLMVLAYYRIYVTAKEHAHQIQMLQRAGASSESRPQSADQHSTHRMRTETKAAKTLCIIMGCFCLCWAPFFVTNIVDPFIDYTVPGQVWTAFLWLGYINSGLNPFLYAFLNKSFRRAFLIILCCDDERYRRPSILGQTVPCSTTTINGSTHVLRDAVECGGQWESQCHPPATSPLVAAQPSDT
G protein-coupled receptor 52 (Rattus norvegicus), sequence (A0A8I5ZQK1 as listed by the source): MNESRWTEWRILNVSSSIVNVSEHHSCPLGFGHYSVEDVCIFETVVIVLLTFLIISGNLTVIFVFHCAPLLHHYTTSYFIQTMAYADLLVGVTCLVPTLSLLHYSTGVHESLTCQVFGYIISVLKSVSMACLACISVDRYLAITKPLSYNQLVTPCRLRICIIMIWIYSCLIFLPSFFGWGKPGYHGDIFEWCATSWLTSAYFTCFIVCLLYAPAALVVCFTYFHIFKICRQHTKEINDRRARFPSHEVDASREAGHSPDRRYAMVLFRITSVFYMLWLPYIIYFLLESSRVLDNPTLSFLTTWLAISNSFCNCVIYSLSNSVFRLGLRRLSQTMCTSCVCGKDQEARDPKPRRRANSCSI
Muscarinic acetylcholine receptor M1 (Homo sapiens), sequence (P11229 whole entry): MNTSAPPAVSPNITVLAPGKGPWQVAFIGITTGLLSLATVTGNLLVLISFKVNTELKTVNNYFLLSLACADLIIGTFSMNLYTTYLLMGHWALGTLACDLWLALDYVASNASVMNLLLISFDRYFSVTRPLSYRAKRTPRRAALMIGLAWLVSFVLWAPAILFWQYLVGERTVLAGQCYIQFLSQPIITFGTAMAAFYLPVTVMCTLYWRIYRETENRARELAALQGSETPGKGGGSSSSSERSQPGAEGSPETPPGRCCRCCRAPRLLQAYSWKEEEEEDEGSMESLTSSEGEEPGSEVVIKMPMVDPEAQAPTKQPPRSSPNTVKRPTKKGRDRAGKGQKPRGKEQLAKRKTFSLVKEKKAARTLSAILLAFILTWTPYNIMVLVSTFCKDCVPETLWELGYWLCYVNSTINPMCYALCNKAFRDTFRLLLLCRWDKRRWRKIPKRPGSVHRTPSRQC
G-protein coupled receptor 52 (Mus musculus), sequence (P0C5J4 whole entry): as the sequence (A0A8I5ZQK1 as listed by the source) above, with V14M, D250E, Q333E, G342A, R348Q counted along it
Type-2 angiotensin II receptor (Homo sapiens), sequence (P50052 whole entry): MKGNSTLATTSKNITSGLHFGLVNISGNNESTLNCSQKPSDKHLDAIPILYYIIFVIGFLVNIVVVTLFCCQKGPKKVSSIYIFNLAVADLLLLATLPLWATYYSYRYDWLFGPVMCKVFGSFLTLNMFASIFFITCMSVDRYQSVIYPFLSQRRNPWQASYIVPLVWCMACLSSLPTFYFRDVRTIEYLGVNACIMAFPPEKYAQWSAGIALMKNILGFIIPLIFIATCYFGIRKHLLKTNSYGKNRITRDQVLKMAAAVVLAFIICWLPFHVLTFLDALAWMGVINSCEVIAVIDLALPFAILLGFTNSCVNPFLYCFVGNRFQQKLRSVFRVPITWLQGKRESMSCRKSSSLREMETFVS
cAMP and cAMP-inhibited cGMP 3',5'-cyclic phosphodiesterase 10A (Homo sapiens), sequence (Q9Y233 whole entry): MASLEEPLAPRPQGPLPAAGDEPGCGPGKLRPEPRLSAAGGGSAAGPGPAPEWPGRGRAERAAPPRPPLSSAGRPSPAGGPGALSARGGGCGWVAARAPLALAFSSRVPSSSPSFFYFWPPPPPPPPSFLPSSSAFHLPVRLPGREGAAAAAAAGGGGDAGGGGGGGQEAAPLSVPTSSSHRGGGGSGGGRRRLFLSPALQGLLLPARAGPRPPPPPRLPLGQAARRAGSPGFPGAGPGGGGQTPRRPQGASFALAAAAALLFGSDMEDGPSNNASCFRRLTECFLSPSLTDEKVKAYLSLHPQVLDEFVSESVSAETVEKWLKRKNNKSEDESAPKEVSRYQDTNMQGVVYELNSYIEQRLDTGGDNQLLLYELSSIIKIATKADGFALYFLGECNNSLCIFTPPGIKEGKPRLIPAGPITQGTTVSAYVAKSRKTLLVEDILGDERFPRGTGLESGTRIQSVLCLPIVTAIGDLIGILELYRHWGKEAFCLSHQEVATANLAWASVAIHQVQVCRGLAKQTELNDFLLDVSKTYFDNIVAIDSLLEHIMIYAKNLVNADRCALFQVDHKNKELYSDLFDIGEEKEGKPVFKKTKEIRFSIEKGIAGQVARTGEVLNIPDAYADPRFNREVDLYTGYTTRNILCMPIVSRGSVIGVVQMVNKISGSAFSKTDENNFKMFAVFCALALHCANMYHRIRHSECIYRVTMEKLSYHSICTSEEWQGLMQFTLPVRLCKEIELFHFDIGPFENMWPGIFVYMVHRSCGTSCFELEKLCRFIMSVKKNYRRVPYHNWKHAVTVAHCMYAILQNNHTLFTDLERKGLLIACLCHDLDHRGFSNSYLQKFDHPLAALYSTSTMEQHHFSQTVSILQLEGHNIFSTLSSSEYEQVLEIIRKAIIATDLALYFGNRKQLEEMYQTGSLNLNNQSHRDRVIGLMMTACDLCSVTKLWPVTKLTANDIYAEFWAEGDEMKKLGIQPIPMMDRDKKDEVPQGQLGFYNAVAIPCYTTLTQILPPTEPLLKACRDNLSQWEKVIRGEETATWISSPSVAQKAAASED

A word on the inhibition: it is the drop in the measured response relative to a control, in per cent. In the case of `Cc1cc(-n2nc(Cc3cc(F)cc(C(F)(F)F)c3)nc2C)ccc1C(N)=O` [TP-024], the outcome in experiment [1], in experiment [2] and in experiment [3] was Active. Besides, the inhibition is 0% in [4]; 4% in experiment [5]; 4% in [6]; 0% in [7]; -1% in experiment [8]; 1% in experiment [9].
